Results published in ChEMBL document CHEMBL5058577, “EUbOPEN Chemogenomics Library 2 (Multiplex)” (2022).

Tested on: Fibroblast
Experiment: Multiplex assay against human fibroblast
Type: toxicity, cell-based
Method in brief: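 Four dyes were applied at seeding to live cells: Hoechst33342, BioTracker Green Microtubule Cytoskeleton Dye, MitoTracker Red and Annexin V Alexa Fluor 680. Imaging after compound addition used a CQ1 microscope at 37°C and 5% CO2. CellPathfinder machine-learning gating then sorted cells into Hoechst high-intensity objects or normal cells, normal cells into healthy, pyknosed or fragmented nuclei, and pyknosed cells into mitotic or apoptotic, with tubulin, mitochondrial-mass and membrane-permeability phenotypes given as per cents of healthy-nucleus cells.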

[1] = 12 h, 1 µM, compound concentration 1 uM, replicate 1
[2] = 12 h, 1 µM, compound concentration 1 uM, replicate 2
[3] = 12 h, 10 µM, compound concentration 10 uM, replicate 1
[4] = 12 h, 10 µM, compound concentration 10 uM, replicate 2
[5] = 24 h, 1 µM, compound concentration 1 uM, replicate 1
[6] = 24 h, 1 µM, compound concentration 1 uM, replicate 2
[7] = 24 h, 10 µM, compound concentration 10 uM, replicate 1
[8] = 24 h, 10 µM, compound concentration 10 uM, replicate 2
[9] = 48 h, 1 µM, compound concentration 1 uM, replicate 1
[10] = 48 h, 1 µM, compound concentration 1 uM, replicate 2
[11] = 48 h, 10 µM, compound concentration 10 uM, replicate 1
[12] = 48 h, 10 µM, compound concentration 10 uM, replicate 2

CN(C)CCCc1cc(C(=O)Nc2ccc(-c3ccncc3)cc2)ccc1O.Cl.Cl
Population Apoptotic (%) [1]: 31%
Population Fragmented Nuclei (%) [1]: 15%
Population Healthy Nuclei (%) [1]: 65%
Population Hoechst High Intensity Objects (%) [1]: 4%
Population Membrane Permeable-Phenotype (%) [1]: 0%
Population Mitochondria Different-Phenotype (%) [1]: 7%
Population Mitotic Cells (%) [1]: 68%
Population Normal (%) [1]: 95%
Population Pyknosed Nuclei (%) [1]: 18%
Population Tubulin-Different-Phenotype (%) [1]: 22%
Total Cell Count [1]: 122
Population Apoptotic (%) [2]: 44%
Population Fragmented Nuclei (%) [2]: 22%
Population Healthy Nuclei (%) [2]: 52%
Population Hoechst High Intensity Objects (%) [2]: 2%
Population Membrane Permeable-Phenotype (%) [2]: 4%
Population Mitochondria Different-Phenotype (%) [2]: 4%
Population Mitotic Cells (%) [2]: 55%
Population Normal (%) [2]: 97%
Population Pyknosed Nuclei (%) [2]: 24%
Population Tubulin-Different-Phenotype (%) [2]: 40%
Total Cell Count [2]: 120
Population Apoptotic (%) [3]: 68%
Population Fragmented Nuclei (%) [3]: 33%
Population Healthy Nuclei (%) [3]: 58%
Population Hoechst High Intensity Objects (%) [3]: 7%
Population Membrane Permeable-Phenotype (%) [3]: 0%
Population Mitochondria Different-Phenotype (%) [3]: 15%
Population Mitotic Cells (%) [3]: 31%
Population Normal (%) [3]: 92%
Population Pyknosed Nuclei (%) [3]: 7%
Population Tubulin-Different-Phenotype (%) [3]: 43%
Total Cell Count [3]: 305
Population Apoptotic (%) [4]: 48%
Population Fragmented Nuclei (%) [4]: 31%
Population Healthy Nuclei (%) [4]: 51%
Population Hoechst High Intensity Objects (%) [4]: 4%
Population Membrane Permeable-Phenotype (%) [4]: 4%
Population Mitochondria Different-Phenotype (%) [4]: 6%
Population Mitotic Cells (%) [4]: 51%
Population Normal (%) [4]: 95%
Population Pyknosed Nuclei (%) [4]: 17%
Population Tubulin-Different-Phenotype (%) [4]: 45%
Total Cell Count [4]: 236
Population Apoptotic (%) [5]: 30%
Population Fragmented Nuclei (%) [5]: 16%
Population Healthy Nuclei (%) [5]: 66%
Population Hoechst High Intensity Objects (%) [5]: 1%
Population Membrane Permeable-Phenotype (%) [5]: 2%
Population Mitochondria Different-Phenotype (%) [5]: 3%
Population Mitotic Cells (%) [5]: 70%
Population Normal (%) [5]: 98%
Population Pyknosed Nuclei (%) [5]: 17%
Population Tubulin-Different-Phenotype (%) [5]: 25%
Total Cell Count [5]: 119
Population Apoptotic (%) [6]: 37%
Population Fragmented Nuclei (%) [6]: 22%
Population Healthy Nuclei (%) [6]: 50%
Population Hoechst High Intensity Objects (%) [6]: 4%
Population Membrane Permeable-Phenotype (%) [6]: 1%
Population Mitochondria Different-Phenotype (%) [6]: 7%
Population Mitotic Cells (%) [6]: 62%
Population Normal (%) [6]: 95%
Population Pyknosed Nuclei (%) [6]: 27%
Population Tubulin-Different-Phenotype (%) [6]: 45%
Total Cell Count [6]: 111
Population Apoptotic (%) [7]: 47%
Population Fragmented Nuclei (%) [7]: 30%
Population Healthy Nuclei (%) [7]: 63%
Population Hoechst High Intensity Objects (%) [7]: 6%
Population Membrane Permeable-Phenotype (%) [7]: 0%
Population Mitochondria Different-Phenotype (%) [7]: 11%
Population Mitotic Cells (%) [7]: 52%
Population Normal (%) [7]: 93%
Population Pyknosed Nuclei (%) [7]: 5%
Population Tubulin-Different-Phenotype (%) [7]: 40%
Total Cell Count [7]: 339
Population Apoptotic (%) [8]: 42%
Population Fragmented Nuclei (%) [8]: 31%
Population Healthy Nuclei (%) [8]: 53%
Population Hoechst High Intensity Objects (%) [8]: 4%
Population Membrane Permeable-Phenotype (%) [8]: 5%
Population Mitochondria Different-Phenotype (%) [8]: 5%
Population Mitotic Cells (%) [8]: 57%
Population Normal (%) [8]: 95%
Population Pyknosed Nuclei (%) [8]: 14%
Population Tubulin-Different-Phenotype (%) [8]: 42%
Total Cell Count [8]: 242
Population Apoptotic (%) [9]: 62%
Population Fragmented Nuclei (%) [9]: 28%
Population Healthy Nuclei (%) [9]: 59%
Population Hoechst High Intensity Objects (%) [9]: 0%
Population Membrane Permeable-Phenotype (%) [9]: 0%
Population Mitochondria Different-Phenotype (%) [9]: 1%
Population Mitotic Cells (%) [9]: 37%
Population Normal (%) [9]: 99%
Population Pyknosed Nuclei (%) [9]: 12%
Population Tubulin-Different-Phenotype (%) [9]: 29%
Total Cell Count [9]: 126
Population Apoptotic (%) [10]: 50%
Population Fragmented Nuclei (%) [10]: 23%
Population Healthy Nuclei (%) [10]: 54%
Population Hoechst High Intensity Objects (%) [10]: 8%
Population Membrane Permeable-Phenotype (%) [10]: 1%
Population Mitochondria Different-Phenotype (%) [10]: 5%
Population Mitotic Cells (%) [10]: 50%
Population Normal (%) [10]: 91%
Population Pyknosed Nuclei (%) [10]: 21%
Population Tubulin-Different-Phenotype (%) [10]: 46%
Total Cell Count [10]: 111
Population Apoptotic (%) [11]: 56%
Population Fragmented Nuclei (%) [11]: 28%
Population Healthy Nuclei (%) [11]: 60%
Population Hoechst High Intensity Objects (%) [11]: 11%
Population Membrane Permeable-Phenotype (%) [11]: 0%
Population Mitochondria Different-Phenotype (%) [11]: 8%
Population Mitotic Cells (%) [11]: 43%
Population Normal (%) [11]: 88%
Population Pyknosed Nuclei (%) [11]: 11%
Population Tubulin-Different-Phenotype (%) [11]: 48%
Total Cell Count [11]: 321
Population Apoptotic (%) [12]: 51%
Population Fragmented Nuclei (%) [12]: 35%
Population Healthy Nuclei (%) [12]: 53%
Population Hoechst High Intensity Objects (%) [12]: 2%
Population Membrane Permeable-Phenotype (%) [12]: 3%
Population Mitochondria Different-Phenotype (%) [12]: 2%
Population Mitotic Cells (%) [12]: 48%
Population Normal (%) [12]: 97%
Population Pyknosed Nuclei (%) [12]: 10%
Population Tubulin-Different-Phenotype (%) [12]: 39%
Total Cell Count [12]: 261
